Assay results: PubChem BioAssay AID623975 (Vanderbilt High Throughput Screening Facility, 2012)

Biological target: G protein-activated inward rectifier potassium channel 4 (Homo sapiens) + G protein-activated inward rectifier potassium channel 1 (Homo sapiens) (UniProt P48544+P48549)
Assay: activation of GIRK1/4-mediated thallium influx – cell-based, HEK-293 hGIRK1/4, thallium flux, FluoZin-2, concentration-response, dose response (AID 623975)
Conditions: HEK-293 hGIRK1/4, thallium flux FluoZin-2 fluorescence
Outline: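 System: HEK-293 line stably expressing hGIRK1/4 / Also added: thallium plus EC20 glutamate / Timing: dye loading ~60 min at room temperature, compound 4 min / Technique: thallium-flux fluorescence with FluoZin-2 AM dye, F/F0 traces / Evaluation: Vehicle-corrected slope as % of MPD, logistic potency fit / Repeats: triplicate wells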

Chain of G protein-activated inward rectifier potassium channel 4 (Homo sapiens) + G protein-activated inward rectifier potassium channel 1 (Homo sapiens) (P48544 whole entry, looked up): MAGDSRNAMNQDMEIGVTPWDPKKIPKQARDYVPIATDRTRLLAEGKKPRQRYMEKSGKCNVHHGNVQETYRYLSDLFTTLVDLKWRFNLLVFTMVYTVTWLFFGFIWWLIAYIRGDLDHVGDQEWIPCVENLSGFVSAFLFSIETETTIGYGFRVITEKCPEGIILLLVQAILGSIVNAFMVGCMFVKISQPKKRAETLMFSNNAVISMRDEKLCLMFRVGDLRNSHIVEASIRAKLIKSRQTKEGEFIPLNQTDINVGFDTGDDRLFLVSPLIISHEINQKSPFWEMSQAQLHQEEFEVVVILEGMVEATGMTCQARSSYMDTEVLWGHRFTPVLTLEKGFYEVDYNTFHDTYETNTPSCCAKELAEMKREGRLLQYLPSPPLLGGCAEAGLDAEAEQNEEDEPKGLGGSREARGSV
Chain of G protein-activated inward rectifier potassium channel 4 (Homo sapiens) + G protein-activated inward rectifier potassium channel 1 (Homo sapiens) (P48549 whole entry, looked up): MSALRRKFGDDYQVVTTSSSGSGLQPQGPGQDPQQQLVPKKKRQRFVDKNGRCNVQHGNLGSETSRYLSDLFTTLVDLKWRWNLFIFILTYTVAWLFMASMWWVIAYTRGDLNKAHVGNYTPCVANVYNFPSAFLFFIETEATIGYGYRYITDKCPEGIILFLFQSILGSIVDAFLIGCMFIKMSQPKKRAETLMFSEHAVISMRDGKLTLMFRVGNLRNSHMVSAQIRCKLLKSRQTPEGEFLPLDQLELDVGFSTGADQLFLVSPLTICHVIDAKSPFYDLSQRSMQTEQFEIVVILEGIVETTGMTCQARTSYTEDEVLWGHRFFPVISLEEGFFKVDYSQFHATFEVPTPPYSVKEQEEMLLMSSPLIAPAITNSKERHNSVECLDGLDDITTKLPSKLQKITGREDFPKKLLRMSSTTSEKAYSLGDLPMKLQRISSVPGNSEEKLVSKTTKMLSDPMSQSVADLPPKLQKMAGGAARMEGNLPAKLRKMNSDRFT

## Cc1cc(NC(=O)Nc2ccc(F)c(F)c2)n(-c2ccccc2)n1
  EC50: 1120 nM
